Paper PMC4136711 (Journal of Medicinal Chemistry, 2014)

What was measured:
PRC2 complex = PRC2 complex (Homo sapiens, UniProt Q15910); assay: Selectivity assay; assay type: biochemical; conditions: read-out: estimated IC50 PRC2
Method in brief: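 Tritium-labelled methyl transfer from 3H-SAM to peptide substrate, with substrates near their Km values for the enzyme. Test compound ranged from 100 nM to 100 μM. Reactions were quenched with 7.5 M guanidine hydrochloride, diluted in 20 mM Tris pH 8.0, and captured on FlashPlates for 1 h before counting CPM. The no-compound signal defined 100% activity and the no-enzyme signal defined 0%.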

L3MBTL1 = L3MBTL1 (Homo sapiens, UniProt Q9Y468); conditions: methyllysine reader protein
SETD8 = target: T1, SETD8 (Homo sapiens, UniProt Q9NQR1); assay type: binding
T1 sequence (Q9NQR1 257-378 limits assumed): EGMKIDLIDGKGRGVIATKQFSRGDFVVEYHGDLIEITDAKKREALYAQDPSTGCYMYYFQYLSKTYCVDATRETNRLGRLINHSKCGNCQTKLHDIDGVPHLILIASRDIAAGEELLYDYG

Sequence of PRC2 complex (Q15910 whole entry): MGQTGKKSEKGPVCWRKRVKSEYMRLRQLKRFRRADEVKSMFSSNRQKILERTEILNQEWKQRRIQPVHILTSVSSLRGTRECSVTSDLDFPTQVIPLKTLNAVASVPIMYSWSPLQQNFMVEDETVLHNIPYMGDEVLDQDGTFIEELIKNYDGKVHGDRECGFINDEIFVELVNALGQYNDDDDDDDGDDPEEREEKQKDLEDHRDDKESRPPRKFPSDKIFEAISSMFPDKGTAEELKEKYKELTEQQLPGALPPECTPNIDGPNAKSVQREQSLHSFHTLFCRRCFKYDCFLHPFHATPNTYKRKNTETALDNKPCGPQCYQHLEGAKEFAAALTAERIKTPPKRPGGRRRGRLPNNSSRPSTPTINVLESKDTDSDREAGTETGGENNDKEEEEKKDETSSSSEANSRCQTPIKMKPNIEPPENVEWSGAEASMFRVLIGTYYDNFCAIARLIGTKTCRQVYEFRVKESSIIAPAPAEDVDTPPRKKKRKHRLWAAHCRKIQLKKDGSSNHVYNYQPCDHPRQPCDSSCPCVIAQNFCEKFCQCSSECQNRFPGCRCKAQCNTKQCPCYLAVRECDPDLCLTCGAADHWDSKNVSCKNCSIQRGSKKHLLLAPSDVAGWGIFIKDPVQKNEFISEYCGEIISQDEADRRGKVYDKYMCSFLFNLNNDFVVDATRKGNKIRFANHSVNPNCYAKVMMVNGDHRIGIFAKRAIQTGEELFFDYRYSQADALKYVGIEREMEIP
Sequence of PRC2 complex (O75530 whole entry partner): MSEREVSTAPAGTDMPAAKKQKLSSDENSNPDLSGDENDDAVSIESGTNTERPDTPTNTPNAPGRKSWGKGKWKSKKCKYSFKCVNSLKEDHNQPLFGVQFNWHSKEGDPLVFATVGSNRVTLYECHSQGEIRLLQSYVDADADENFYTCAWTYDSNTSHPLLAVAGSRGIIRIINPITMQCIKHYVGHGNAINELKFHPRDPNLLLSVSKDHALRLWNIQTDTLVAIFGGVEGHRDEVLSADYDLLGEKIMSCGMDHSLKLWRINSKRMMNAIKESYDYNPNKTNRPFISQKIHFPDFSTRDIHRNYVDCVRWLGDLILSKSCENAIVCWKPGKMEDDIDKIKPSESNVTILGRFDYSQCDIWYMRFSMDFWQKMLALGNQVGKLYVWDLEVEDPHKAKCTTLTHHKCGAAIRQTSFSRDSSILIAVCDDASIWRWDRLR
Sequence of PRC2 complex (Q15022 whole entry partner): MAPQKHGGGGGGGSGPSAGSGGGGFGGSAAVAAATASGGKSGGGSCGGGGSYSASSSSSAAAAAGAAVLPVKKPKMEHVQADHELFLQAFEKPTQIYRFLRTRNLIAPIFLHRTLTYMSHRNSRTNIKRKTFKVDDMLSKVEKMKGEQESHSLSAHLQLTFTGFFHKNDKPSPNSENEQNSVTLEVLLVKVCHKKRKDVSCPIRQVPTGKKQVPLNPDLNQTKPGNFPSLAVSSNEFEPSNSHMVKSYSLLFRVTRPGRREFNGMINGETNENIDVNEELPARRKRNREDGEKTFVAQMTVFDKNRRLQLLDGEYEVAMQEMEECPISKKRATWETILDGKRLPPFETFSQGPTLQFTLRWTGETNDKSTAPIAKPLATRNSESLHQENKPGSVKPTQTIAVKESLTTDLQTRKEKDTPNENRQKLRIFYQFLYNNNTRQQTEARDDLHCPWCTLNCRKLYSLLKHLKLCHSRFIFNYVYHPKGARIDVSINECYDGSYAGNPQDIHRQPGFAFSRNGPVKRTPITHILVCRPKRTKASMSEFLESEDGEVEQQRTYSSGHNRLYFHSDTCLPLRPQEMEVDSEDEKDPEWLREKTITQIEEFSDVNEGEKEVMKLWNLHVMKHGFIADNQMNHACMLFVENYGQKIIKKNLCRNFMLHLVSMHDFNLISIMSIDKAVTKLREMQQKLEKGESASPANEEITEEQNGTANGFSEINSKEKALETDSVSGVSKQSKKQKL
Sequence of L3MBTL1 (Q9Y468 whole entry, species assumed): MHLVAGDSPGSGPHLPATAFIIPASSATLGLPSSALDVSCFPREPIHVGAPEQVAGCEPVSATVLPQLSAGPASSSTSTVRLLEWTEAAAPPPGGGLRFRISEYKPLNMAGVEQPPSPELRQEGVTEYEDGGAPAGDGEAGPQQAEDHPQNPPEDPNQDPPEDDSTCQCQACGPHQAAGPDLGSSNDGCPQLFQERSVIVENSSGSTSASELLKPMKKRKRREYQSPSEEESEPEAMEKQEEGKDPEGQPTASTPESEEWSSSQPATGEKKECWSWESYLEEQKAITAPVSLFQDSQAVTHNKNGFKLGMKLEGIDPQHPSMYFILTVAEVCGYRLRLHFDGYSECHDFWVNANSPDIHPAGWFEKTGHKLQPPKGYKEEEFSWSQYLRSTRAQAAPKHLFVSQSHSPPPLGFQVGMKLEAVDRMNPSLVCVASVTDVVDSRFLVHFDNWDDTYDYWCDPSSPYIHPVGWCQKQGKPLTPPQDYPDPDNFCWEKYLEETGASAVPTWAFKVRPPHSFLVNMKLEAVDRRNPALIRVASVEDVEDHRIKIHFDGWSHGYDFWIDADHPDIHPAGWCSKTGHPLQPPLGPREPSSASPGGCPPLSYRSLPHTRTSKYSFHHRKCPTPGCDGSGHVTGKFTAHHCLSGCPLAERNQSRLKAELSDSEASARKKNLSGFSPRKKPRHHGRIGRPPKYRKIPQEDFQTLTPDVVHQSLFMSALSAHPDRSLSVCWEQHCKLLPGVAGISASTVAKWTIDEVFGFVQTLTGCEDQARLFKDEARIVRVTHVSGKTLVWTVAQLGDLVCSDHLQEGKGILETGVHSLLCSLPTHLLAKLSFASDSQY

| potency estimated from few doses (PRC2 complex) [µM] | Activity for L3MBTL1 (L3MBTL1) | Displacement of FITC-labeled H4K20me peptide (FP), in words (SETD8) | SMILES |
| --- | --- | --- | --- |
| > 50 | no appreciable activity | – | COc1cc2nc(N3CCCC3)nc(NCCCCCN3CCCC3)c2cc1OC [Compound 1, 6,7-Dimethoxy-2-(pyrrolidin-1-yl)-N-(5-(pyrrolidin-1-yl)pentyl)quinazolin-4-amine] |
| – | – | did not displace the peptide | COc1cc2nc(N3CCCC3)nc(N(C)CCCCCN3CCCC3)c2cc1OC [Compound 14, 6,7-Dimethoxy-N-methyl-2-(pyrrolidin-1-yl)-N-(5-(pyrrolidin-1-yl)pentyl)quinazolin-4-amine] |
